Several values for one entry are separate records, joined by “and”; a condition that tells them apart may be missing. Equal entries are not always repeated.
Assays:
M5076 [1] = experiment: Compound was tested for the antitumor activity against solid tumor models at dose level of 50 mg/kg (M5076 assay); type: functional
P388 [2] = experiment: Compound was tested for the antitumor activity against P388 lymphocytic leukemia at dose level of 60 mg/kg; type: functional, Mus musculus
M5076 [3] = experiment: Compound was tested in vivo for the antitumor activity against solid tumor models at dose level of 50 mg/kg (M5076 assay); type: functional
[4] = Pseudo-first order rate constant for the reaction with 4-(p-Nitrobenzyl)pyridine
Procedure, shortened: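 Alkylating ability was measured against 4-(p-nitrobenzyl)pyridine (NBP), with 0.2 µmol alkylating agent and 240 µmol NBP as starting amounts. At timed points the mixture was diluted with acetone, mixed 3 s, and read at once at 570 nm. The blank was NBP, water, absolute ethanol, base solution and acetone. k' = slope of E570 vs time. Competing hydrolysis was assumed minor and neglected in the initial phase.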

P388 [5] = experiment: Compound was tested for the antitumor activity against P388 lymphocytic leukemia at dose level of 15 mg/kg; type: functional, Mus musculus
P388 [6] = experiment: Compound was tested in vivo for its antitumor activity against P388 lymphocytic leukemia at dose level of 15 mg/kg; type: functional, Mus musculus
P388 [7] = experiment: Compound was tested for the antitumor activity against P388 lymphocytic leukemia at dose level of 30 mg/kg; 6/6; type: functional, Mus musculus
Homo sapiens [8] = experiment: Compound was tested in vivo for the antitumor activity against solid tumor models at dose level of 200 mg/kg (MX-1 assay); type: functional
Homo sapiens [9] = experiment: Compound was tested for the antitumor activity against solid tumor models at t dose level of 200 mg/kg (MX-1 assay); type: functional
P388 [10] = experiment: Compound was tested for the antitumor activity against P388 lymphocytic leukemia at dose level of 30 mg/kg; type: functional, Mus musculus
P388 [11] = experiment: Compound was tested for the antitumor activity against P388 lymphocytic leukemia at dose level of 120 mg/kg; type: functional, Mus musculus
[12] = Compound was tested for the antitumor activity against solid tumor models at dose level of 100 mg/kg (LOX assay); type: functional, Homo sapiens
P388 [13] = experiment: Compound was tested in vivo for its antitumor activity against P388 lymphocytic leukemia at dose level of 60 mg/kg; type: functional, Mus musculus
P388 [14] = experiment: Compound was tested in vivo for the antitumor activity against P388 lymphocytic leukemia at dose level of 30 mg/kg; type: functional, Mus musculus
P388 [15] = experiment: Compound was tested in vivo for the antitumor activity against P388 lymphocytic leukemia at dose level of 60 mg/kg; type: functional, Mus musculus
P388 [16] = experiment: Compound was tested for the antitumor activity against P388 lymphocytic leukemia at dose level of 15 mg/kg; 6/6; type: functional, Mus musculus
P388 [17] = experiment: Compound was tested for the antitumor activity against P388 lymphocytic leukemia at dose level of 60 mg/kg; 6/6; type: functional, Mus musculus
[18] = Compound was tested in vivo for the antitumor activity against solid tumor models at dose level of 100 mg/kg (LOX assay); type: functional, Homo sapiens
P388 [19] = experiment: Compound was tested in vivo for its antitumor activity against P388 lymphocytic leukemia at dose level of 240 mg/kg; Toxic dose; type: functional, organism-based; design: dose 240 mg/kg; conditions: Mus musculus
P388 [20] = experiment: Compound was tested in vivo for its antitumor activity against P388 lymphocytic leukemia and at dose level of 120 mg/kg; Toxic dose; type: functional, organism-based; design: dose 120 mg/kg; conditions: Mus musculus
P388 [21] = experiment: Compound was tested in vivo for the antitumor activity against P388 lymphocytic leukemia at dose level of 15 mg/kg; type: functional, Mus musculus
P388 [22] = experiment: Compound was tested in vivo for its antitumor activity against P388 lymphocytic leukemia at dose level of 30 mg/kg; type: functional, Mus musculus
P388 [23] = experiment: Compound was tested for the antitumor activity against P388 lymphocytic leukemia at dose level of 120 mg/kg; 5/6; type: functional, Mus musculus
P388 [24] = experiment: Compound was tested for the antitumor activity against P388 lymphocytic leukemia at dose level of 240 mg/kg; 0/6; type: functional, Mus musculus
P388 [25] = experiment: Compound was tested in vivo for the antitumor activity against P388 lymphocytic leukemia at dose level of 240 mg/kg; type: functional, Mus musculus
[26] = Compound was tested for the antitumor activity against solid tumor models at dose level of 400 mg/kg (LOX assay); type: functional, Homo sapiens
P388 [27] = experiment: Compound was tested for the antitumor activity against P388 lymphocytic leukemia at dose level of 120 mg/kg; 6/6; type: functional, Mus musculus
M5076 [28] = experiment: Compound was tested for the antitumor activity against solid tumor models at dose level of 800 mg/kg (M5076 assay); type: functional
P388 [29] = experiment: Compound was tested for the antitumor activity against P388 lymphocytic leukemia at dose level of 240 mg/kg; type: functional, Mus musculus
M5076 [30] = experiment: Compound was tested in vivo for the antitumor activity against solid tumor models at dose level of 800 mg/kg (M5076 assay); type: functional, Homo sapiens
[31] = Compound was tested in vivo for the antitumor activity against solid tumor models at dose level of 400 mg/kg (LOX assay); type: functional, Homo sapiens
P388 [32] = experiment: Compound was tested in vivo for the antitumor activity against P388 lymphocytic leukemia at dose level of 120 mg/kg; type: functional, Mus musculus
Homo sapiens [33] = experiment: Compound was tested in vivo for the antitumor activity against solid tumor models at dose level of 800 mg/kg (MX-1 assay); type: functional
P388 [34] = experiment: Compound was tested for the antitumor activity against P388 lymphocytic leukemia at dose level of 240 mg/kg; 6/6; type: functional, Mus musculus
P388 [35] = experiment: Compound was tested in vivo for its antitumor activity against P388 lymphocytic leukemia at dose level of 120 mg/kg; type: functional, Mus musculus
P388 [36] = experiment: Compound was tested in vivo for its antitumor activity against P388 lymphocytic leukemia at dose level of 240 mg/kg; type: functional, Mus musculus
Homo sapiens [37] = experiment: Compound was tested for the antitumor activity against solid tumor models at t dose level of 800 mg/kg (MX-1 assay); type: functional
P388 [38] = experiment: Compound was tested in vivo for the antitumor activity against P388 lymphocytic leukemia at dose level of 20 mg/kg; type: functional, Mus musculus
P388 [39] = experiment: Compound was tested in vivo for its antitumor activity against P388 lymphocytic leukemia at dose level of 20 mg/kg; type: functional, Mus musculus
P388 [40] = experiment: Compound was tested for the antitumor activity against P388 lymphocytic leukemia at dose level of 40 mg/kg; type: functional, Mus musculus
P388 [41] = experiment: Compound was tested in vivo for the antitumor activity against P388 lymphocytic leukemia at dose level of 40 mg/kg; type: functional, Mus musculus
P388 [42] = experiment: Compound was tested in vivo for its antitumor activity against P388 lymphocytic leukemia at dose level of 120 mg/kg; Toxic dose; type: functional, organism-based; design: dose 120 mg/kg; conditions: Mus musculus
P388 [43] = experiment: Compound was tested for the antitumor activity against P388 lymphocytic leukemia at dose level of 20 mg/kg; 6/6; type: functional, Mus musculus
P388 [44] = experiment: Compound was tested for the antitumor activity against P388 lymphocytic leukemia at dose level of 20 mg/kg; type: functional, Mus musculus
P388 [45] = experiment: Compound was tested for the antitumor activity against P388 lymphocytic leukemia at dose level of 40 mg/kg; 6/6; type: functional, Mus musculus
P388 [46] = experiment: Compound was tested in vivo for its antitumor activity against P388 lymphocytic leukemia at dose level of 40 mg/kg; type: functional, Mus musculus

Row | K' [4] [abs/time] | SMILES | Weight difference (P388 [2]) [g] | Weight difference (P388 [11]) [g] | KE (P388 [13]) | T/C (P388 [15]) [%] | TDS (P388 [17]) | KE (P388 [19]) | T/C (P388 [25]) [%] | TDS (P388 [27]) | Weight difference (P388 [29]) [g] | T/C (P388 [32]) [%] | TDS (P388 [34]) | KE (P388 [35]) | KE (P388 [36]) | other results
1 | 0.00112 | CC(C)NC(=O)OCc1c(-c2ccccc2)c(COC(=O)NC(C)C)n(C)c1-c1ccccc1 | -3.8 | -4.5 | 3.89 | 180 | 6 | Toxic | – | – | – | – | – | – | – | Weight difference (M5076 [1]): -2.5 g; T/C (M5076 [3]): 139%; Weight difference (P388 [5]): -3.7 g; KE (P388 [6]): -0.19; TDS (P388 [7]): 6; T/C (Homo sapiens [8]): -3%; Weight difference (Homo sapiens [9]): -7.2 g; Weight difference (P388 [10]): -5.3 g; Weight difference [12]: -3.5 g; T/C (P388 [14]): 150%; TDS (P388 [16]): 6; T/C [18]: 180%; KE (P388 [20]): Toxic; T/C (P388 [21]): 134%; KE (P388 [22]): 0.88; TDS (P388 [23]): 5; TDS (P388 [24]): 0
2 | 0.00321 | CC(C)NC(=O)OCc1c(-c2ccccc2)c(-c2ccccc2)n(C)c1COC(=O)NC(C)C | -1.1 | 1.5 | 0.59 | 142 | 6 | – | 181 | 6 | -2.4 | 160 | 6 | 2.06 | 3.74 | Weight difference [26]: -3.3 g; Weight difference (M5076 [28]): -2.8 g; T/C (M5076 [30]): 178%; T/C [31]: 301%; T/C (Homo sapiens [33]): 0%; Weight difference (Homo sapiens [37]): -5.3 g
3 | 0.00669 | CC(C)NC(=O)OCc1c(-c2ccccc2)c(-c2ccccc2)c(COC(=O)NC(C)C)n1C | 0 | -0.2 | -1.44 | 107 | – | – | 101 | – | -1.7 | 98 | – | -1.56 | -1.51 | TDS ratio (P388 [2]): 6; TDS ratio (P388 [29]): 6; TDS ratio (P388 [11]): 6
4 | 0.00498 | CC(C)NC(=O)OCc1c(COC(=O)NC(C)C)c(-c2ccccc2)n(C)c1-c1ccccc1 | -2.2 | -4.4 | 6.43 | 209 | 6 | Toxic | – | 6 | -5.5 | 94 | 6 | – | – | T/C (P388 [38]): 137% and 205%; KE (P388 [39]): 0.08; Weight difference (P388 [40]): -1.6 g; T/C (P388 [41]): 168%; KE (P388 [42]): Toxic; TDS (P388 [43]): 6; Weight difference (P388 [44]): -0.1 g; TDS (P388 [45]): 6; KE (P388 [46]): 2.85
